Data published in ChEMBL document CHEMBL1123382, “Potential tumor- or organ-imaging agents. 27. Polyiodinated 1,3-disubstituted and 1,2,3-trisubstituted triacylglycerols” (J Med Chem, 1986).
“And” between values parts separate entries of the source, which are not always exact repeats. Equal values may be shown once.

Columns and labels:
Rattus norvegicus [1] = experiment: Liver radioactivity after iv administration of compound (30 min) in rats; format: functional, organism-based
Procedure, shortened: (§1)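 Rats (3-5 per time point) dosed iv with about 5-30 μCi (9-83 μg) of 125I-labeled compound in saline containing Tween-20. Killed by exsanguination under ether at 5 min, 30 min or 24 h. Liver removed, minced, blotted and counted. Values are % administered dose per organ, based on each animal's actual liver weight, ± SEM.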

Rattus norvegicus [2] = experiment: Compound (125I labeled) was evaluated for the total radioactivity in high-density lipoprotein 5 min after intravenous administration.; format: functional
Procedure, shortened: (§2)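 Rat plasma taken 5 or 30 min after iv dosing of 125I-labeled compound (saline/Tween-20) and run on polyacrylamide gel electrophoresis. Gels sectioned and each section gamma-counted. Radioactivity in each band (stacking gel, lipoproteins, albumin, below-albumin) is given as % of total radioactivity applied to the gel.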

Rattus norvegicus [3] = experiment: Biodistribution in Rat blood after 5 minutes of iv administration; format: ADME, organism-based; settings: in vivo
Procedure, shortened: (§3)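 125I-labeled compound solubilized in normal saline with Tween-20 and given iv to rats, about 5-30 μCi (9-83 μg) per animal. Three to five rats per time point. Rats killed by exsanguination under ether anesthesia at 5 min, 30 min or 24 h. Organs minced, blotted free of blood and counted for radioiodine. Lines with "per g" are % administered dose per gram ± SEM.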

Rattus norvegicus [4] = experiment: Biodistribution in Rat heart after 5 minutes of iv administration; format: ADME, organism-based; settings: in vivo; procedure, shortened: as §3
Rattus norvegicus [5] = experiment: Compound (125I labeled) was evaluated for the total radioactivity in stacking gel 5 min after intravenous administration.; format: functional; procedure, shortened: as §2
Rattus norvegicus [6] = experiment: Compound (125I labeled) was evaluated for the total radioactivity in low-density lipoprotein, at 30 min after intravenous administration.; format: functional; procedure, shortened: as §2
Rattus norvegicus [7] = experiment: Compound (125I labeled) was evaluated for the total radioactivity in stacking gel at 30 min after intravenous administration.; format: functional; procedure, shortened: as §2
Rattus norvegicus [8] = experiment: (§4) Biodistribution in Rat liver after 30 minutes of iv administration; format: ADME, organism-based; settings: in vivo, 0.5 h; procedure, shortened: as §3
Rattus norvegicus [9] = experiment: Compound (125I labeled) was evaluated for the total radioactivity in high-density lipoprotein, at 30 min after intravenous administration.; format: functional; procedure, shortened: as §2
Rattus norvegicus [10] = experiment: Biodistribution in Rat lung after 30 minutes of iv administration; format: ADME, organism-based; settings: in vivo, 0.5 h; procedure, shortened: as §3
Rattus norvegicus [11] = experiment: Compound was evaluated for the lipid soluble radioactivity extracted from rat plasma at 0.5 hr after intravenous administration.; format: functional
Procedure, shortened: (§5)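 Liver and plasma taken 0.5 or 24 h after iv dosing of 125I-labeled compound in rats (n = 3-5). Extracted by a modified Folch procedure; value is % lipid (CHCl3/MeOH)-extractable radioactivity ± SEM. Extracts run on TLC in hexane/ethyl acetate 5:2 against unlabeled standard, then 1-cm strips counted to give % parent compound.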

Rattus norvegicus [12] = experiment: Biodistribution in Rat liver after 24 hours of iv administration; format: ADME, organism-based; settings: in vivo; procedure, shortened: as §3
Rattus norvegicus [13] = experiment: Biodistribution in Rat blood after 30 minutes of iv administration; format: ADME, organism-based; settings: in vivo, 0.5 h; procedure, shortened: as §3
Rattus norvegicus [14] = experiment: Biodistribution in Rat lung after 5 minutes of iv administration; format: ADME, organism-based; settings: in vivo; procedure, shortened: as §3
Rattus norvegicus [15] = experiment: Compound (125I labeled) was evaluated for the total radioactivity in low-density lipoprotein 5 min after intravenous administration.; format: functional; set-up: concentration or dose not given beside the values; procedure, shortened: as §2
Rattus norvegicus [16] = experiment: Compound (125I labeled) was evaluated for the total radioactivity in albumin 5 min after intravenous administration.; format: functional; set-up: concentration or dose not given beside the values; procedure, shortened: as §2
Rattus norvegicus [17] = experiment: Compound was evaluated for the lipid soluble radioactivity extracted from rat liver at 24 hr after intravenous administration.; format: functional; procedure, shortened: as §5
Rattus norvegicus [18] = experiment: Biodistribution in Rat heart after 30 minutes of iv administration; format: ADME, organism-based; settings: in vivo, 0.5 h; procedure, shortened: as §3
Rattus norvegicus [19] = experiment: Biodistribution in Rat blood after 24 hours of iv administration; format: ADME, organism-based; settings: in vivo; procedure, shortened: as §3
Rattus norvegicus [20] = experiment: Biodistribution in Rat lung after 24 hours of iv administration; format: ADME, organism-based; settings: in vivo; procedure, shortened: as §3
Rattus norvegicus [21] = experiment: Compound was evaluated for the lipid soluble radioactivity extracted from rat liver at 0.5 hr after intravenous administration.; format: functional; procedure, shortened: as §5
Rattus norvegicus [22] = experiment: Biodistribution in Rat liver after 5 minutes of iv administration; format: ADME, organism-based; settings: in vivo; procedure, shortened: as §3
Rattus norvegicus [23] = experiment: Liver radioactivity after iv administration of compound (5 min) in rats; format: functional, organism-based; procedure, shortened: as §1
Rattus norvegicus [24] = experiment: Compound (125I labeled) was evaluated for the total radioactivity in albumin at 30 min after intravenous administration.; format: functional; set-up: concentration or dose not given beside the values; procedure, shortened: as §2
Rattus norvegicus [25] = experiment: Liver radioactivity after iv administration of compound (24 h) in rats; format: functional, organism-based; procedure, shortened: as §1
Rattus norvegicus [26] = experiment: Biodistribution in Rat heart after 24 hours of iv administration; format: ADME, organism-based; settings: in vivo; procedure, shortened: as §3
Rattus norvegicus [27] = experiment: as §4; format: ADME, organism-based; settings: in vivo, 0.5 h; procedure, shortened: as §3; remark: listed apart in the source
Rattus norvegicus [28] = experiment: Compound was evaluated for the lipid soluble radioactivity extracted from rat plasma at 24 hr after intravenous administration.; format: functional; procedure, shortened: as §5
Rattus norvegicus [29] = experiment: Evaluated for the total radioactivity in below albumin at 30 min after intravenous administration.; format: functional; procedure, shortened: as §2

Row | SMILES | Radioactivity (Rattus norvegicus [1]) | Total radioactivity (Rattus norvegicus [2]) [%] | Biodistribution (Rattus norvegicus [3]) [%] | Biodistribution (Rattus norvegicus [4]) [%] | Total radioactivity (Rattus norvegicus [5]) [%] | Total radioactivity (Rattus norvegicus [6]) [%] | Total radioactivity (Rattus norvegicus [7]) [%] | Biodistribution (Rattus norvegicus [8]) [%] | Total radioactivity (Rattus norvegicus [9]) [%] | Biodistribution (Rattus norvegicus [10]) [%] | Extracted (Rattus norvegicus [11]) [%] | Parent compound (Rattus norvegicus [11]) [%] | Biodistribution (Rattus norvegicus [13]) [%] | Biodistribution (Rattus norvegicus [14]) [%] | Total radioactivity (Rattus norvegicus [15]) [%] | Total radioactivity (Rattus norvegicus [16]) [%] | Extracted (Rattus norvegicus [17]) [%] | Parent compound (Rattus norvegicus [17]) [%] | Biodistribution (Rattus norvegicus [18]) [%] | Biodistribution (Rattus norvegicus [19]) [%] | further results
1 | CCCCCCCCCCCCCCCC(=O)OC(COC(=O)CCCCCCCCCCCCCCCCc1c(I)cc(I)c(N)c1I)COC(=O)CCCCCCCCCCCCCCCCc1c(I)cc(I)c(N)c1I | 32.7 | 34.4 | 4.78 | 0.87 | 2.5 | 14.2 | 9.7 | 4.2 | 24.8 | 1.03 | 70.9 | 28.8 | 1.97 | 1.45 | 32.9 | 26.2 | 63.5 | 17.3 | 0.87 | 0.07 | Biodistribution (Rattus norvegicus [12]): 0.13% and 0.37%; Biodistribution (Rattus norvegicus [20]): 0.08%; Extracted (Rattus norvegicus [21]): 42.3%; Parent compound (Rattus norvegicus [21]): 25.3%; Biodistribution (Rattus norvegicus [22]): 0.67% and 4.76%; Radioactivity (Rattus norvegicus [23]): 33.8; Total radioactivity (Rattus norvegicus [24]): 37.1%; Radioactivity (Rattus norvegicus [25]): 2.59; Biodistribution (Rattus norvegicus [26]): 0.03%; Biodistribution (Rattus norvegicus [27]): 4.2%; Extracted (Rattus norvegicus [28]): 44.1%; Parent compound (Rattus norvegicus [28]): 18%
2 | Nc1c(I)cc(I)c(CCC(=O)OCC(COC(=O)CCc2c(I)cc(I)c(N)c2I)OC(=O)CCc2c(I)cc(I)c(N)c2I)c1I | 75.5 | 38.4 | 2.15 | 1.93 | 18.3 | 27.6 | 20.2 | 10.4 | 34.5 | 6.63 | 89 | 94.5 | 1.71 | 6.69 | 29.6 | 10.5 | 91.1 | 96.5 | 0.82 | 0.05 | Total radioactivity (Rattus norvegicus [29]): 3.2% and 4.1%; Biodistribution (Rattus norvegicus [20]): 2.64%; Extracted (Rattus norvegicus [21]): 94.8%; Parent compound (Rattus norvegicus [21]): 97.3%; Biodistribution (Rattus norvegicus [22]): 0.44% and 8.02%; Radioactivity (Rattus norvegicus [23]): 60.5; Total radioactivity (Rattus norvegicus [24]): 13.8%; Radioactivity (Rattus norvegicus [25]): 86.2; Biodistribution (Rattus norvegicus [26]): 0.19%; Biodistribution (Rattus norvegicus [27]): 10.38%; Extracted (Rattus norvegicus [28]): 83.3%; Parent compound (Rattus norvegicus [28]): 68.2%
3 | CCCCCCCCCCCCCCCC(=O)OC(COC(=O)CCCCCCCCCCCc1c(I)cc(I)c(N)c1I)COC(=O)CCCCCCCCCCCc1c(I)cc(I)c(N)c1I | 30.7 | 12 | 2.74 | 1.43 | 61.6 | 12.1 | 8.6 | 4.24 | 25.7 | 0.73 | 64.6 | 11.3 | 1.49 | 1.38 | 8.2 | 14.8 | 81.7 | 44.9 | 1.06 | 0.1 | Total radioactivity (Rattus norvegicus [29]): 3.4% and 3.1%; Biodistribution (Rattus norvegicus [12]): 0.14% and 1.06%; Biodistribution (Rattus norvegicus [20]): 0.12%; Extracted (Rattus norvegicus [21]): 64.2%; Parent compound (Rattus norvegicus [21]): 28.1%; Biodistribution (Rattus norvegicus [22]): 0.64% and 5.84%; Radioactivity (Rattus norvegicus [23]): 43.4; Total radioactivity (Rattus norvegicus [24]): 50.7%; Radioactivity (Rattus norvegicus [25]): 7.73; Biodistribution (Rattus norvegicus [26]): 0.12%; Biodistribution (Rattus norvegicus [27]): 4.24%; Extracted (Rattus norvegicus [28]): 52%; Parent compound (Rattus norvegicus [28]): 25.3%
